# Experimental data taken from ChEMBL document CHEMBL5058577, “EUbOPEN Chemogenomics Library 2 (Multiplex)” (2022).
# Test system: U2OS
# Experiment: Multiplex assay against U2OS
# Format: toxicity, cell-based
# Details: human
# Outline: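 Compound was added to live cells that had been stained at seeding with Hoechst33342, BioTracker Green Microtubule Cytoskeleton Dye, MitoTracker Red and Annexin V Alexa Fluor 680, and imaging followed on a CQ1 microscope at 37°C and 5% CO2. CellPathfinder machine-learning gating divided cells into Hoechst high-intensity objects or normal cells, normal cells into healthy, pyknosed or fragmented nuclei, and pyknosed cells into mitotic or apoptotic. Tubulin, mitochondrial-mass and membrane-permeability phenotypes are per cents of healthy-nucleus cells.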
# [1] = 12 h, 1 µM, compound concentration 1 uM, replicate 1
# [2] = 12 h, 1 µM, compound concentration 1 uM, replicate 2
# [3] = 12 h, 10 µM, compound concentration 10 uM, replicate 1
# [4] = 12 h, 10 µM, compound concentration 10 uM, replicate 2
# [5] = 24 h, 1 µM, compound concentration 1 uM, replicate 1
# [6] = 24 h, 1 µM, compound concentration 1 uM, replicate 2
# [7] = 24 h, 10 µM, compound concentration 10 uM, replicate 1
# [8] = 24 h, 10 µM, compound concentration 10 uM, replicate 2
# [9] = 48 h, 1 µM, compound concentration 1 uM, replicate 1
# [10] = 48 h, 1 µM, compound concentration 1 uM, replicate 2
# [11] = 48 h, 10 µM, compound concentration 10 uM, replicate 1
# [12] = 48 h, 10 µM, compound concentration 10 uM, replicate 2
smiles,measurement,setting,value
COc1cc(NC(=O)CCN2CCC(OC(=O)Nc3ccccc3-c3ccccc3)CC2)c(Cl)cc1CNC[C@H](O)c1ccc(O)c2[nH]c(=O)ccc12 [BATEFENTEROL],Population Apoptotic (%),[1],68%
same,Population Fragmented Nuclei (%),[1],29%
same,Population Healthy Nuclei (%),[1],49%
same,Population Hoechst High Intensity Objects (%),[1],4%
same,Population Membrane Permeable-Phenotype (%),[1],5%
same,Population Mitochondria Different-Phenotype (%),[1],5%
same,Population Mitotic Cells (%),[1],31%
same,Population Normal (%),[1],95%
same,Population Pyknosed Nuclei (%),[1],21%
same,Population Tubulin-Different-Phenotype (%),[1],4%
same,Total Cell Count,[1],159
same,Population Apoptotic (%),[2],85%
same,Population Fragmented Nuclei (%),[2],14%
same,Population Healthy Nuclei (%),[2],78%
same,Population Hoechst High Intensity Objects (%),[2],1%
same,Population Membrane Permeable-Phenotype (%),[2],9%
same,Population Mitochondria Different-Phenotype (%),[2],6%
same,Population Mitotic Cells (%),[2],14%
same,Population Normal (%),[2],98%
same,Population Pyknosed Nuclei (%),[2],7%
same,Population Tubulin-Different-Phenotype (%),[2],7%
same,Total Cell Count,[2],98
same,Population Apoptotic (%),[3],72%
same,Population Fragmented Nuclei (%),[3],37%
same,Population Healthy Nuclei (%),[3],44%
same,Population Hoechst High Intensity Objects (%),[3],6%
same,Population Membrane Permeable-Phenotype (%),[3],60%
same,Population Mitochondria Different-Phenotype (%),[3],67%
same,Population Mitotic Cells (%),[3],27%
same,Population Normal (%),[3],93%
same,Population Pyknosed Nuclei (%),[3],18%
same,Population Tubulin-Different-Phenotype (%),[3],75%
same,Total Cell Count,[3],196
same,Population Apoptotic (%),[4],88%
same,Population Fragmented Nuclei (%),[4],18%
same,Population Healthy Nuclei (%),[4],59%
same,Population Hoechst High Intensity Objects (%),[4],7%
same,Population Membrane Permeable-Phenotype (%),[4],57%
same,Population Mitochondria Different-Phenotype (%),[4],95%
same,Population Mitotic Cells (%),[4],11%
same,Population Normal (%),[4],92%
same,Population Pyknosed Nuclei (%),[4],22%
same,Population Tubulin-Different-Phenotype (%),[4],97%
same,Total Cell Count,[4],82
same,Population Apoptotic (%),[5],74%
same,Population Fragmented Nuclei (%),[5],27%
same,Population Healthy Nuclei (%),[5],55%
same,Population Hoechst High Intensity Objects (%),[5],2%
same,Population Membrane Permeable-Phenotype (%),[5],9%
same,Population Mitochondria Different-Phenotype (%),[5],9%
same,Population Mitotic Cells (%),[5],25%
same,Population Normal (%),[5],97%
same,Population Pyknosed Nuclei (%),[5],17%
same,Population Tubulin-Different-Phenotype (%),[5],5%
same,Total Cell Count,[5],182
same,Population Apoptotic (%),[6],100%
same,Population Fragmented Nuclei (%),[6],12%
same,Population Healthy Nuclei (%),[6],75%
same,Population Hoechst High Intensity Objects (%),[6],1%
same,Population Membrane Permeable-Phenotype (%),[6],5%
same,Population Mitochondria Different-Phenotype (%),[6],6%
same,Population Mitotic Cells (%),[6],0%
same,Population Normal (%),[6],98%
same,Population Pyknosed Nuclei (%),[6],11%
same,Population Tubulin-Different-Phenotype (%),[6],2%
same,Total Cell Count,[6],103
same,Population Apoptotic (%),[7],79%
same,Population Fragmented Nuclei (%),[7],38%
same,Population Healthy Nuclei (%),[7],38%
same,Population Hoechst High Intensity Objects (%),[7],4%
same,Population Membrane Permeable-Phenotype (%),[7],32%
same,Population Mitochondria Different-Phenotype (%),[7],59%
same,Population Mitotic Cells (%),[7],20%
same,Population Normal (%),[7],95%
same,Population Pyknosed Nuclei (%),[7],22%
same,Population Tubulin-Different-Phenotype (%),[7],44%
same,Total Cell Count,[7],199
same,Population Apoptotic (%),[8],73%
same,Population Fragmented Nuclei (%),[8],29%
same,Population Healthy Nuclei (%),[8],42%
same,Population Hoechst High Intensity Objects (%),[8],9%
same,Population Membrane Permeable-Phenotype (%),[8],52%
same,Population Mitochondria Different-Phenotype (%),[8],91%
same,Population Mitotic Cells (%),[8],26%
same,Population Normal (%),[8],90%
same,Population Pyknosed Nuclei (%),[8],27%
same,Population Tubulin-Different-Phenotype (%),[8],91%
same,Total Cell Count,[8],93
same,Population Apoptotic (%),[9],82%
same,Population Fragmented Nuclei (%),[9],26%
same,Population Healthy Nuclei (%),[9],54%
same,Population Hoechst High Intensity Objects (%),[9],3%
same,Population Membrane Permeable-Phenotype (%),[9],3%
same,Population Mitochondria Different-Phenotype (%),[9],5%
same,Population Mitotic Cells (%),[9],17%
same,Population Normal (%),[9],96%
same,Population Pyknosed Nuclei (%),[9],19%
same,Population Tubulin-Different-Phenotype (%),[9],3%
same,Total Cell Count,[9],242
same,Population Apoptotic (%),[10],85%
same,Population Fragmented Nuclei (%),[10],17%
same,Population Healthy Nuclei (%),[10],64%
same,Population Hoechst High Intensity Objects (%),[10],4%
same,Population Mitochondria Different-Phenotype (%),[10],1%
same,Population Mitotic Cells (%),[10],14%
same,Population Normal (%),[10],95%
same,Population Pyknosed Nuclei (%),[10],17%
same,Population Tubulin-Different-Phenotype (%),[10],1%
same,Total Cell Count,[10],123
same,Population Apoptotic (%),[11],92%
same,Population Fragmented Nuclei (%),[11],41%
same,Population Healthy Nuclei (%),[11],39%
same,Population Hoechst High Intensity Objects (%),[11],6%
same,Population Membrane Permeable-Phenotype (%),[11],31%
same,Population Mitochondria Different-Phenotype (%),[11],43%
same,Population Mitotic Cells (%),[11],7%
same,Population Normal (%),[11],93%
same,Population Pyknosed Nuclei (%),[11],18%
same,Population Tubulin-Different-Phenotype (%),[11],23%
same,Total Cell Count,[11],221
same,Population Apoptotic (%),[12],94%
same,Population Fragmented Nuclei (%),[12],29%
same,Population Healthy Nuclei (%),[12],32%
same,Population Hoechst High Intensity Objects (%),[12],10%
same,Population Membrane Permeable-Phenotype (%),[12],38%
same,Population Mitochondria Different-Phenotype (%),[12],70%
same,Population Mitotic Cells (%),[12],5%
same,Population Normal (%),[12],89%
same,Population Pyknosed Nuclei (%),[12],37%
same,Population Tubulin-Different-Phenotype (%),[12],48%
same,Total Cell Count,[12],105
